Measured values taken from ChEMBL document CHEMBL1955837 (J Med Chem, 2012).
The source made the active and inactive calls. The rule behind the calls is not given here.

Assays:
[1] = organism: Homo sapiens; test: Selectivity ratio of IC50 for human recombinant eNOS to IC50 for human recombinant nNOS
[2] = target: Nitric oxide sythases; iNOS & nNOS (Homo sapiens) (UniProt P29475+P35228); test: Selectivity ratio of IC50 for human recombinant iNOS to IC50 for human recombinant nNOS
[3] = target: Nitric oxide synthase 1 (Homo sapiens, UniProt P29475); test: Inhibition of human recombinant nNOS expressed in baculovirus infected insect Sf9 cells assessed as conversion of [3H]L-arginine to [3H]L-citrulline incubated for 15 mins prior to substrate addition measured after 45 mins by liquid scintillation counting
Nitric oxide synthase 1 (Homo sapiens, UniProt P29475), sequence (P29475 whole entry): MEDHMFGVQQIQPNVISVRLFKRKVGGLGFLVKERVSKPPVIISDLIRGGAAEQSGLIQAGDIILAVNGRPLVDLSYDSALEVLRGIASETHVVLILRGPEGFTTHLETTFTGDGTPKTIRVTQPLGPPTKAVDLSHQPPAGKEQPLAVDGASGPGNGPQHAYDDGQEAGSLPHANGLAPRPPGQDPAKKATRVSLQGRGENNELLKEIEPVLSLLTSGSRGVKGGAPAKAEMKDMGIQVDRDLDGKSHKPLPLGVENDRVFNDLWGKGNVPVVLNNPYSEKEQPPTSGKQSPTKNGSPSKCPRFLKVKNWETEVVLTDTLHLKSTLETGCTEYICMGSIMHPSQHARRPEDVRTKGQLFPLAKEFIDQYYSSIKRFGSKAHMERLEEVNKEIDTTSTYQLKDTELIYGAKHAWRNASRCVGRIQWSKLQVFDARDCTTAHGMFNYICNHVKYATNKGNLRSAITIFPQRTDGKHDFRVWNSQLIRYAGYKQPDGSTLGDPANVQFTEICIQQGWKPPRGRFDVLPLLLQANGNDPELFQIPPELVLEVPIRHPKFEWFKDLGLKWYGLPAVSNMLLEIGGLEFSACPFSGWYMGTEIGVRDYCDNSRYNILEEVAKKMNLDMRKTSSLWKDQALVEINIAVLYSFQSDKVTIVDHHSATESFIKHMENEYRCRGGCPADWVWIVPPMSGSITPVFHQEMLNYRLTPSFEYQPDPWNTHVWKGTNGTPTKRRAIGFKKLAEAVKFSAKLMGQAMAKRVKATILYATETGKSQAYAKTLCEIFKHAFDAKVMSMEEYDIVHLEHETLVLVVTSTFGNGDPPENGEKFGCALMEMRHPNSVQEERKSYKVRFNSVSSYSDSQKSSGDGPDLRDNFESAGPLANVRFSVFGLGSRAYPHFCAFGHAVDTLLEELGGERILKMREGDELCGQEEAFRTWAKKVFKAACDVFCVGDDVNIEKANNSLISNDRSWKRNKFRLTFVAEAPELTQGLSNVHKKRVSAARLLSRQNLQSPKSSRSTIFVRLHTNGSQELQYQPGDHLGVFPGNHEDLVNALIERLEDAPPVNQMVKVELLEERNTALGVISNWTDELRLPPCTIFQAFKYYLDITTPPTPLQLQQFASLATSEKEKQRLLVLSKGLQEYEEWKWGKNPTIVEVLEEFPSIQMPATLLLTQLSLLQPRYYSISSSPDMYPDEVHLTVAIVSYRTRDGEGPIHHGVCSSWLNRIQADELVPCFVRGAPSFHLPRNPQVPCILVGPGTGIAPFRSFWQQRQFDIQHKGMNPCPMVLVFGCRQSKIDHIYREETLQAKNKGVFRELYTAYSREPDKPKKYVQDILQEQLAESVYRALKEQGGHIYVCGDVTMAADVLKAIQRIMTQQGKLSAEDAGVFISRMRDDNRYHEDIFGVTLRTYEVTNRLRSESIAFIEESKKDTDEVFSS

[4] = target: T1, Nitric oxide synthase 3 (Homo sapiens, UniProt P29474); test: Inhibition of human recombinant eNOS expressed in baculovirus infected insect Sf9 cells assessed as conversion of [3H]L-arginine to [3H]L-citrulline incubated for 15 mins prior to substrate addition measured after 45 mins by liquid scintillation counting
T1 sequence (P29474 whole entry): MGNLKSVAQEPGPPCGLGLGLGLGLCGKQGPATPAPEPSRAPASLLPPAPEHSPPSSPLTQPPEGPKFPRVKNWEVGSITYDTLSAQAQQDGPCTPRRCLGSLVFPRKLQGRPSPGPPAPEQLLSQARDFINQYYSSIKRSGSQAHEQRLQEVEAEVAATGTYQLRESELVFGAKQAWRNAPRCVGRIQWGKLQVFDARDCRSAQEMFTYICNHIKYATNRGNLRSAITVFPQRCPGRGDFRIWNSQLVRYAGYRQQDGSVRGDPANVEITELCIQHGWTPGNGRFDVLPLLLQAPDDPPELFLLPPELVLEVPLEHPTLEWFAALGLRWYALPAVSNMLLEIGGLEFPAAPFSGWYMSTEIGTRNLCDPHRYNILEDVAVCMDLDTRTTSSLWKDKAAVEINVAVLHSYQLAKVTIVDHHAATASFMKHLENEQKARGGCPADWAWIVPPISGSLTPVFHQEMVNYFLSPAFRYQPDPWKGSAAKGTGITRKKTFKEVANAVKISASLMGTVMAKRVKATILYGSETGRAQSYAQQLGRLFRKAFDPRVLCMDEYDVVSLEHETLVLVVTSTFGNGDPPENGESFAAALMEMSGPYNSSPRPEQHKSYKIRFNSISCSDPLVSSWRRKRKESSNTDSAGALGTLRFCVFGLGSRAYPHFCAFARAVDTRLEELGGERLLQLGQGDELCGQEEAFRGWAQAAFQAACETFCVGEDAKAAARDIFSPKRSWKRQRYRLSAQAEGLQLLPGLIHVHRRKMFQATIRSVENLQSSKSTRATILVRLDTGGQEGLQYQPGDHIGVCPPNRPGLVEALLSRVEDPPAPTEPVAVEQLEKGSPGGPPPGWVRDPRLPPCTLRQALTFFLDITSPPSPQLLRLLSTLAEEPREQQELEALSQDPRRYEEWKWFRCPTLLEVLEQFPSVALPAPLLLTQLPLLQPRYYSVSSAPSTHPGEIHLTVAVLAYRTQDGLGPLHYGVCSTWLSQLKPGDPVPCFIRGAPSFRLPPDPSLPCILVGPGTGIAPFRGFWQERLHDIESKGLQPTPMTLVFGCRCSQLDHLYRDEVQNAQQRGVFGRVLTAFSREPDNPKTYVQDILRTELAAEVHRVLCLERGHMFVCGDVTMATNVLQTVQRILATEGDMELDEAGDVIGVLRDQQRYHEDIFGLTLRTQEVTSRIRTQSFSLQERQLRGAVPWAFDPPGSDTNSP

[5] = target: Nitric oxide synthase, inducible (Homo sapiens, UniProt P35228); test: Inhibition of human recombinant iNOS expressed in baculovirus infected insect Sf9 cells assessed as conversion of [3H]L-arginine to [3H]L-citrulline incubated for 15 mins prior to substrate addition measured after 45 mins by liquid scintillation counting
Nitric oxide synthase, inducible (Homo sapiens, UniProt P35228), sequence (P35228 whole entry): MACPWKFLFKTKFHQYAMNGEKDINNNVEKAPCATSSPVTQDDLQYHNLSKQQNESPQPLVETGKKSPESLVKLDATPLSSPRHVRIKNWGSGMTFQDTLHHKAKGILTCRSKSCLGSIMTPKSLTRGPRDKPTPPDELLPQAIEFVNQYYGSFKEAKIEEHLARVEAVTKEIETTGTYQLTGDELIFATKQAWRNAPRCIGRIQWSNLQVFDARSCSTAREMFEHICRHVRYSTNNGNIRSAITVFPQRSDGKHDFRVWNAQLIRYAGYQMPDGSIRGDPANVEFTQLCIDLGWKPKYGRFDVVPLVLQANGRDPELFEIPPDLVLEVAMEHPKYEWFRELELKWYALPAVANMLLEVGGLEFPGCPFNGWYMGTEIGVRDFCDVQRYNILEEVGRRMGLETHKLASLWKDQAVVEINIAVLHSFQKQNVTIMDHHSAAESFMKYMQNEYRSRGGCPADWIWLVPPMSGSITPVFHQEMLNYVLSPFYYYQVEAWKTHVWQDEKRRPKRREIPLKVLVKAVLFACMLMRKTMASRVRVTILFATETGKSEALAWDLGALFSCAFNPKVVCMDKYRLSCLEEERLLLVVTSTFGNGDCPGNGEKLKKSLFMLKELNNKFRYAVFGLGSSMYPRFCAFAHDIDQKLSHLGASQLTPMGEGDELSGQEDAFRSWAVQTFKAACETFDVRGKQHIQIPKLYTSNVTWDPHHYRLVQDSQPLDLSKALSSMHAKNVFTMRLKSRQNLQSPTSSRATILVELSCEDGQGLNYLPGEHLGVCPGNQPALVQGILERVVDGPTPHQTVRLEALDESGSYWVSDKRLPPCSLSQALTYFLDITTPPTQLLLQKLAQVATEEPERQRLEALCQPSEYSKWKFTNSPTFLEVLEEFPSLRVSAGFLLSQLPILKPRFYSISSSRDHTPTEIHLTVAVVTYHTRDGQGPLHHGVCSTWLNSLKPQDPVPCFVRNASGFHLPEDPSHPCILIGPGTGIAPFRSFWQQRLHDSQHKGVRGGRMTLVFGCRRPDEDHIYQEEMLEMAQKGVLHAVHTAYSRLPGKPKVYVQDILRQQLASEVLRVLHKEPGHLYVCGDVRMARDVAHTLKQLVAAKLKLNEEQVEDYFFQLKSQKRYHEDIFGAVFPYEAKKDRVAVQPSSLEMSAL

[6] = target: Voltage-gated inwardly rectifying potassium channel KCNH2 (Homo sapiens, UniProt Q12809); test: Inhibition of human Erg expressed in HEK293 cells by patch clamp assay
[7] = Cardiotoxicity in human arteries assessed as inhibition of acetylcholine-mediated vasorelaxation at 100 uM pretreated with U46619 prior to Ach challenge measured after 50 mins; format: toxicity, tissue-based, Artery
Procedure, shortened: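 Human resistance artery rings (~2 mm) were wire-mounted in a myograph in Krebs-bicarbonate PSS gassed with 95% O2/5% CO2 at 37 °C, and isometric tension was recorded. After ≥30 min equilibration, rings received three KPSS (62.5 mM) challenges. Endothelial integrity was checked with U46619 (1 × 10⁻⁷ M) then ACh. Compound was added for 50 min without L-arginine, then rings were submaximally precontracted with U46619 before cumulative ACh (1 × 10⁻¹⁰ to 1 × 10⁻⁵ M).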

[8] = Cardiotoxicity in human arteries assessed as inhibition of acetylcholine-mediated vasorelaxation at 100 uM pretreated with U46619 prior to Ach challenge measured after 50 mins in presence of L-arginine; format: toxicity, tissue-based, Artery
[9] = target: Nitric oxide synthase 1 (Rattus norvegicus, UniProt P29476); test: Inhibition of rat recombinant nNOS expressed in baculovirus infected insect Sf9 cells assessed as conversion of [3H]L-arginine to [3H]L-citrulline incubated for 15 mins prior to substrate addition measured after 45 mins by liquid scintillation counting
[10] = target: Nitric oxide synthase 3 (Rattus norvegicus, UniProt Q62600); test: Inhibition of rat recombinant eNOS expressed in baculovirus infected insect Sf9 cells assessed as conversion of [3H]L-arginine to [3H]L-citrulline incubated for 15 mins prior to substrate addition measured after 45 mins by liquid scintillation counting
[11] = target: Nitric oxide synthase, inducible (Rattus norvegicus, UniProt Q06518); test: Inhibition of rat recombinant iNOS expressed in baculovirus infected insect Sf9 cells assessed as conversion of [3H]L-arginine to [3H]L-citrulline incubated for 15 mins prior to substrate addition measured after 45 mins by liquid scintillation counting
[12] = tested on: Rattus norvegicus; test: Analgesic activity in rat Chung model of neuropathic pain assessed as partial reversal of thermal hyperalgesia at 30 mg/kg, ip; format: functional, organism-based; design: dose 30 mg/kg
Procedure, shortened: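 Rats anesthetized with halothane; L5 and L6 spinal nerves exposed, isolated and tightly ligated with 4-0 silk suture distal to the DRG. After surgical recovery, hyperalgesia was read as paw withdrawal latency to radiant heat applied to the paw after intraperitoneal dosing.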

[13] = target: Mu-type opioid receptor (Homo sapiens) (UniProt P35372); test: Displacement of [3H]DAMGO from human recombinant mu opioid receptor expressed in HEK 293 cells at 10 uM after 120 mins; format: cell-based; details: HEK293
Procedure, shortened: (§1)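 Single-concentration (10 μM) radioligand binding screen. Specific binding = total minus nonspecific binding, with nonspecific binding taken in excess unlabeled ligand. Results were given as percent inhibition of control specific binding.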

[14] = target: Kappa-type opioid receptor (Rattus norvegicus) (UniProt P34975); test: Displacement of [3H]U 69593 from rat recombinant kappa opioid receptor expressed in CHO cells at 10 uM after 60 mins; format: cell-based; procedure, shortened: as §1
Kappa-type opioid receptor (Rattus norvegicus), sequence (P34975 whole entry): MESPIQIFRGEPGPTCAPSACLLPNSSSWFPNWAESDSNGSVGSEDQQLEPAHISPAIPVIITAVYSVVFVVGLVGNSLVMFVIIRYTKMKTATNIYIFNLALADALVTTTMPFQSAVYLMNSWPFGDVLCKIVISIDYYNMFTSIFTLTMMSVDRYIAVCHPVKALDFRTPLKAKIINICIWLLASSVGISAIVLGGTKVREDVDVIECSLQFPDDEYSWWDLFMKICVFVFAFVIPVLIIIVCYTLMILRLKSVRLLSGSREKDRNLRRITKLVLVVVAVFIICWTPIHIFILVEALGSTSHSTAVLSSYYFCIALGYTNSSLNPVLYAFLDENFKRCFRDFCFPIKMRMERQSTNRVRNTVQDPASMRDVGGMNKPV

[15] = organism: Rattus norvegicus; test: Displacement of [3H]DTG from rat cerebral cortex sigma receptor at 10 uM after 120 mins; format: tissue-based; procedure, shortened: as §1
[16] = target: Adrenergic receptor alpha-2 (Rattus norvegicus) (UniProt P22086+P19328+P22909); test: Displacement of [3H]RX 821002 from rat cerebral cortex alpha2 adrenergic receptor at 10 uM after 60 mins; format: tissue-based; procedure, shortened: as §1
[17] = target: 5-hydroxytryptamine receptor 1B (Rattus norvegicus) (UniProt P28564); test: Displacement of [125I]CYP from rat cerebral cortex 5HT1B receptor at 10 uM after 120 mins in the presence of (-)propranolol; format: tissue-based; procedure, shortened: as §1
5-hydroxytryptamine receptor 1B (Rattus norvegicus), sequence (P28564 whole entry): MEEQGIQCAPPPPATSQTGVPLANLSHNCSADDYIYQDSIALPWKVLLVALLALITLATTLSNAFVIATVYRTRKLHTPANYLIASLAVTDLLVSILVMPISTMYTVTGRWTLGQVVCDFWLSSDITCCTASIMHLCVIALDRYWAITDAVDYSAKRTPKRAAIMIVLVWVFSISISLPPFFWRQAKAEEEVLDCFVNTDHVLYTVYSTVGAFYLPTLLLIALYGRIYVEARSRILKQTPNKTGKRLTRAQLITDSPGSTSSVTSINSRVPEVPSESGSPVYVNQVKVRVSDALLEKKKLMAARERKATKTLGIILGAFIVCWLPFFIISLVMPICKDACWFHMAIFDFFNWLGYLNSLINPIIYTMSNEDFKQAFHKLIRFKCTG

[18] = target: 5-hydroxytryptamine receptor 5A (Homo sapiens) (UniProt P47898); test: Displacement of [3H]LSD from human recombinant 5-HT5a receptor expressed in HEK293 cells at 10 uM after 120 mins; format: cell-based; procedure, shortened: as §1
5-hydroxytryptamine receptor 5A (Homo sapiens), sequence (P47898 whole entry): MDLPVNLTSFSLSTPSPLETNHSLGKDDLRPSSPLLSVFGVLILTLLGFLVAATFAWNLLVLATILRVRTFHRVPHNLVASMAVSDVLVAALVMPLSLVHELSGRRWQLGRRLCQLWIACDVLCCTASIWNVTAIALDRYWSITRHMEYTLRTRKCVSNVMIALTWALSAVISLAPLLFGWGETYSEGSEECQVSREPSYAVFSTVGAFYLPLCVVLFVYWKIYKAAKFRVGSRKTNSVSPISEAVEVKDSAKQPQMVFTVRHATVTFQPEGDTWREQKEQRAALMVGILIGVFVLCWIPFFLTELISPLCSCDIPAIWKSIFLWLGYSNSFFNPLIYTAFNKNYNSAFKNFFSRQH

[19] = target: Muscarinic acetylcholine receptor M1 (Homo sapiens) (UniProt P11229); test: Displacement of [3H]pirenzepine from human recombinant muscarinic M1 receptor expressed in CHO cells at 10 uM after 60 mins; format: cell-based; procedure, shortened: as §1
[20] = target: Muscarinic acetylcholine receptor M2 (Homo sapiens) (UniProt P08172); test: Displacement of [3H]AF-DX 384 from human recombinant muscarinic M2 receptor expressed in CHO cells at 10 uM after 60 mins; format: cell-based; procedure, shortened: as §1
[21] = target: Muscarinic acetylcholine receptor M3 (Homo sapiens) (UniProt P20309); test: Displacement of [3H]4-DAMP from human recombinant muscarinic M3 receptor expressed in CHO cells at 10 uM after 60 mins; format: cell-based; procedure, shortened: as §1
Muscarinic acetylcholine receptor M3 (Homo sapiens), sequence (P20309 whole entry, looked up): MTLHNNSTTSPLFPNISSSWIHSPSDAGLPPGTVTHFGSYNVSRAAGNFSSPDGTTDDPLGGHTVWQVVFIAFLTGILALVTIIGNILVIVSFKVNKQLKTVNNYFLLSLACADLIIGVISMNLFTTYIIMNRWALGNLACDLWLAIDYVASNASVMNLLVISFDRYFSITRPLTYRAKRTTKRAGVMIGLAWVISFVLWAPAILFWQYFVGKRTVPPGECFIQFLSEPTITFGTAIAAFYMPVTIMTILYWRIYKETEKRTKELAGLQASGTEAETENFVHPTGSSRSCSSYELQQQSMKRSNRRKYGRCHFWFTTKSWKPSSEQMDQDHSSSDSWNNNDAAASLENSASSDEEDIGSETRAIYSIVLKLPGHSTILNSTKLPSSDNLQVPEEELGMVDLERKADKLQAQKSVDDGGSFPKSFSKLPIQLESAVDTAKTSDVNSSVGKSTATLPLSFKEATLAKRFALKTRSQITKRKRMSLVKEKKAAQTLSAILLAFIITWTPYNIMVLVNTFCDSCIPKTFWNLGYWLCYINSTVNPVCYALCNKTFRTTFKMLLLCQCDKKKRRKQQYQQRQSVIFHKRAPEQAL

[22] = target: Muscarinic acetylcholine receptor M4 (Homo sapiens) (UniProt P08173); test: Displacement of [3H]4-DAMP from human recombinant muscarinic M4 receptor expressed in CHO cells at 10 uM after 60 mins; format: cell-based; procedure, shortened: as §1
[23] = target: Muscarinic acetylcholine receptor M5 (Homo sapiens) (UniProt P08912); test: Displacement of [3H]4-DAMP from human recombinant muscarinic M5 receptor expressed in CHO cells at 10 uM after 60 mins; format: cell-based; procedure, shortened: as §1
[24] = target: T2, Sodium-dependent noradrenaline transporter (Homo sapiens, UniProt P23975); test: Displacement of [3H]nisoxetine from human recombinant norepinephrine transporter expressed in CHO cells at 10 uM after 120 mins; format: cell-based; procedure, shortened: as §1
T2 sequence (P23975 whole entry): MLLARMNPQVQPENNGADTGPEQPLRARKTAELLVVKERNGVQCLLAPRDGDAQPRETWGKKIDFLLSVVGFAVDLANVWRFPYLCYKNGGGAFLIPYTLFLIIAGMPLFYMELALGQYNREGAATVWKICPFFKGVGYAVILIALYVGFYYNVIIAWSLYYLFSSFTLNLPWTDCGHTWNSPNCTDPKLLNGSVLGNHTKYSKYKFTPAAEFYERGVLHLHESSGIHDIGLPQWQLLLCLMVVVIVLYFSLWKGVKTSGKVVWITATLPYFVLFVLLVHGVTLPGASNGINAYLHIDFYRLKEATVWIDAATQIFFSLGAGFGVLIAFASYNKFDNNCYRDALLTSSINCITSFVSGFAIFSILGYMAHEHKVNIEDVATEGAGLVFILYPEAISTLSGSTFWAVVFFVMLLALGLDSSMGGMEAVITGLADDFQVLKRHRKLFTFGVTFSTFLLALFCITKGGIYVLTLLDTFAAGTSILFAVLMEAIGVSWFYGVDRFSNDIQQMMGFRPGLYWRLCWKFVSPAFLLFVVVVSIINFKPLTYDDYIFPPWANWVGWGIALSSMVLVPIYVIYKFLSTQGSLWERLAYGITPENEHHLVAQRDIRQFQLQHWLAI

[25] = target: T2, Sodium-dependent noradrenaline transporter; test: Displacement of [3H]nisoxetine from human recombinant norepinephrine transporter expressed in CHO cells after 120 mins; format: cell-based
[26] = tested on: Rattus norvegicus; test: Analgesic activity in rat Chung model of neuropathic pain assessed as partial reversal of thermal hyperalgesia at 30 mg/kg, ip measured after 30 mins; details: route intraperitoneal

Nitric oxide sythases; iNOS & nNOS (Homo sapiens), sequence (P29475 whole entry, looked up): as the sequence (P29475 whole entry) above
Nitric oxide sythases; iNOS & nNOS (Homo sapiens), sequence (P35228 whole entry, looked up): as the sequence (P35228 whole entry) above

In the case of `N=C(Nc1ccc2c(c1)N(CCN1CC[C@@H](O)C1)CC2)c1cccs1`, the Ratio IC50 [1] is reported as 71 and the Ratio IC50 [2] is reported as 62.
Work on `N=C(Nc1ccc2c(c1)N(C1CCNC1)CC2)c1cccs1` (racemic) yielded an IC50 [3] of 0.18 µM, an IC50 [4] of 7.17 µM and an IC50 [5] of 8.94 µM. It also gave a Ratio IC50 [1] of 40 and a Ratio IC50 [2] of 50.
Work on `NC(=Nc1ccc2c(c1)N(C1CCNCC1)CC2)c1cccs1` yielded an IC50 [3] of 0.54 µM, an IC50 [4] of 99 µM and an IC50 [5] of 2.39 µM.
In the case of `CN[C@H]1CC[C@@H](N2CCc3cc(F)c(NC(=N)c4cccs4)cc32)CC1`, the IC50 [3] is reported as 5.82 µM, the IC50 [4] is reported as 220 µM and the IC50 [5] is reported as 897 µM. For the same compound, the Ratio IC50 [1] was 38 and the Ratio IC50 [2] was 154.
For `NC(=Nc1ccc2c(c1)N(CCNCCO)CC2)c1cccs1`, the IC50 [3] was 0.07 µM, the IC50 [4] was 3.36 µM and the IC50 [5] was 3.41 µM.
With `NC(=Nc1ccc2c(c1)N(C1CCCCC1)CC2)c1cccs1` the IC50 [3] was 4.07 µM, the IC50 [4] was 109 µM and the IC50 [5] was greater than 100 µM.
`NC(=Nc1ccc2c(c1)N(C1CCSCC1)CC2)c1cccs1` showed an IC50 [3] of 2.07 µM, an IC50 [4] of 21.5 µM and an IC50 [5] of 1.12 µM.
`N=C(Nc1cc2c(cc1F)CCN2C1CCNCC1)c1cccs1` gave an IC50 [3] of 18.8 µM, an IC50 [4] of 243 µM and an IC50 [5] of 481 µM. For the same compound, the Ratio IC50 [1] was 13 and the Ratio IC50 [2] was 26.
In the case of `CN1CCC[C@H]1CCN1CCCc2cc(NC(=N)c3cccs3)ccc21`, the IC50 [6] is reported as 4.7 µM, the Activity [7] is reported as “Active” and the Activity [8] is reported as “Active”.
In the case of `NC(=Nc1ccc2c(c1)N(CCN1CC[C@@H](O)C1)CC2)c1cccs1`, the IC50 [3] is reported as 0.11 µM, the IC50 [4] is reported as 7.12 µM and the IC50 [5] is reported as 6.79 µM.
`CN[C@H]1CC[C@H](N2CCc3cc(F)c(NC(=N)c4cccs4)cc32)CC1` showed an IC50 [3] of 5.75 µM, an IC50 [4] of 231 µM and an IC50 [5] of 522 µM. For the same compound, the Ratio IC50 [1] was 41 and the Ratio IC50 [2] was 91.
`CN[C@H]1CC[C@H](N2CCc3ccc(NC(=N)c4cccs4)cc32)CC1` gave an IC50 [3] of 2.12 µM, an IC50 [4] of 237 µM and an IC50 [5] of 189 µM.
For `NC(=Nc1ccc2c(c1)N(C1CCOCC1)CC2)c1cccs1`, the IC50 [3] was 3.26 µM, the IC50 [4] was 84.8 µM and the IC50 [5] was greater than 100 µM.
In the case of `CN[C@H]1CC[C@@H](N2CCc3ccc(NC(=N)c4cccs4)cc32)CC1`, the IC50 [3] is reported as 0.37 µM, the IC50 [4] is reported as 195 µM and the IC50 [5] is reported as 83 µM. For the same compound, the IC50 [9] was 1.93 µM, the IC50 [10] was 4.16 µM and the IC50 [11] was 2.34 µM. For the same compound, the Activity [12] was “Active”, the Activity [7] was “Not Active” and the Activity [8] was “Not Active”. The inhibition [13] was 52%, the inhibition [14] was 69% and the inhibition [15] was 72%. It also gave an inhibition [16] of 58%, an inhibition [17] of 60% and an inhibition [18] of 59%. The inhibition [19] was 80%, the inhibition [20] was 80% and the inhibition [21] was 85%. It also gave an inhibition [22] of 95%, an inhibition [23] of 90% and an inhibition [24] of 86%. The IC50 [25] was 4.4 µM and the MPE [26] was 66%.
`N=C(Nc1ccc2c(c1)N(CCNCCO)CC2)c1cccs1` gave a Ratio IC50 [1] of 48 and a Ratio IC50 [2] of 49.
`N=C(Nc1ccc2c(c1)N(C1CCSCC1)CC2)c1cccs1` gave a Ratio IC50 [1] of 10 and a Ratio IC50 [2] of 0.5.
Work on `N=C(Nc1ccc2c(c1)N(C1CCNCC1)CC2)c1cccs1` yielded a Ratio IC50 [1] of 183 and a Ratio IC50 [2] of 4.
For `N=C(Nc1ccc2c(c1)N(C1CCCCC1)CC2)c1cccs1`, the Ratio IC50 [1] was 27.
`N=C(Nc1ccc2c(c1)N(C1CCOCC1)CC2)c1cccs1` gave a Ratio IC50 [1] of 26.
